According to ChEMBL document CHEMBL1128708, “Synthesis of alkyl chain-modified ether lipids and evaluation of their in vitro cytotoxicity” (J Med Chem, 1995):

Species: Rattus norvegicus
Experiment: Maximal non-erythrolytic concentration(MNEC) was measured in erythrocytes from rat citreated blood
Assay type: functional
Details: not given
Outline: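 Rat citrated-blood erythrocytes washed in HBSS and mixed 9:1 with test solution for 30 min at 37 °C. Lysis read spectrophotometrically at 546 nm. Value reported as the maximal concentration (μM) causing no erythrolysis.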

SMILES	MNEC
CCCCCCCCC(CCCCCCOCC(COP(=O)([O-])OCC[N+](C)(C)C)OC)c1ccccc1 (stereo not drawn)	5 µM
CCCCCCCCCCCCCCCCOP(=O)([O-])OCC[N+](C)(C)C [MILTEFOSINE]	2 µM
COC(COCCCCCCCCCCC(=O)c1ccccc1)COP(=O)([O-])OCC[N+](C)(C)C (stereo not drawn)	>200 µM
CCCCCCC(=O)CCCCCCCCCCCOCC(COP(=O)(O)OC[C@@H](N)C(=O)O)OC (stereo partly drawn)	>200 µM
COC(COCCCCCCCCCCC(O)c1ccccc1)COP(=O)([O-])OCC[N+](C)(C)C (stereo not drawn)	>200 µM
CCCCCCCCCCCC(CCCCCC)CCCCCCOCC(COP(=O)([O-])OCC[N+](C)(C)C)OC (stereo not drawn)	>200 µM
CCCCCCC(O)CCCCCCCCCCCOCC(COCCCCC[N+](C)(C)C)OC.[Br-] (stereo not drawn)	50 µM
CCCCCCCCC(CCCCCCCC)CCCCCCOCC(COP(=O)([O-])OCC[N+](C)(C)C)OC (stereo not drawn)	>200 µM
CCCCCCCCCCCC(=O)CCCCCCOCC(COP(=O)(O)OC[C@@H](N)C(=O)O)OC (stereo partly drawn)	>200 µM
CCCCCCCCCCCC(C)CCCCCCOCC(COP(=O)([O-])OCC[N+](C)(C)C)OC (stereo not drawn)	5 µM
CCCCCCCCCCCC(=O)CCCCCCOCC(COCCCCC[N+](C)(C)C)OC.[Br-] (stereo not drawn)	5 µM

System: not listed separately
Experiment: Partition coefficient (logP)
Assay type: physicochemical
Details: octanol/water
Outline: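 Calculated rather than measured, for the C-1 chain including the ether O atom, by the Viswanadhan atom-based method.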

logP	SMILES
9.08	CCCCCCCCCCCC(CCCCCC)CCCCCCOCC(COP(=O)([O-])OCC[N+](C)(C)C)OC (stereo not drawn)

Same assay, conditions: octanol/water; read-out: logP

logP	SMILES
7.13	CCCCCCCCC(CCCCCCOCC(COP(=O)([O-])OCC[N+](C)(C)C)OC)c1ccccc1 (stereo not drawn)
4.29	COC(COCCCCCCCCCCC(=O)c1ccccc1)COP(=O)([O-])OCC[N+](C)(C)C (stereo not drawn)
4.7	COC(COCCCCCCCCCCC(O)c1ccccc1)COP(=O)([O-])OCC[N+](C)(C)C (stereo not drawn)
8.68	CCCCCCCCC(CCCCCCCC)CCCCCCOCC(COP(=O)([O-])OCC[N+](C)(C)C)OC (stereo not drawn)
7.1	CCCCCCCCCCCC(C)CCCCCCOCC(COP(=O)([O-])OCC[N+](C)(C)C)OC (stereo not drawn)

System: HL-60
Experiment: Cytotoxicity measured in HL-60 leukemic cells after a 24 hr incubation period.
Assay type: functional, cell-based, Homo sapiens
Details: Homo sapiens, HL-60, 24 h
Outline: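 HL-60 cells kept in RPMI-1640 with 5% heat-inactivated FCS, penicillin/streptomycin and 2 mM L-glutamine, >90% viable before use. 10^6 cells/mL exposed 24 h to 2.5–160 μM (twofold steps). Viability by trypan blue exclusion, as % viable cells versus total control cells. IC50 taken as the concentration giving 50% mortality. Two experiments in triplicate; compounds with IC50 >30 μM tested once.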

SMILES	IC50
CCCCCCCCC(CCCCCCOCC(COP(=O)([O-])OCC[N+](C)(C)C)OC)c1ccccc1 (stereo not drawn)	30.7 µM
CCCCCCCCCCCCCCCCOP(=O)([O-])OCC[N+](C)(C)C [MILTEFOSINE]	20.4 µM
COC(COCCCCCCCCCCC(=O)c1ccccc1)COP(=O)([O-])OCC[N+](C)(C)C (stereo not drawn)	> 160 µM
CCCCCCC(=O)CCCCCCCCCCCOCC(COP(=O)(O)OC[C@@H](N)C(=O)O)OC (stereo partly drawn)	30 µM
COC(COCCCCCCCCCCC(O)c1ccccc1)COP(=O)([O-])OCC[N+](C)(C)C (stereo not drawn)	> 160 µM
CCCCCCCCCCCC(CCCCCC)CCCCCCOCC(COP(=O)([O-])OCC[N+](C)(C)C)OC (stereo not drawn)	50 µM
CCCCCCC(O)CCCCCCCCCCCOCC(COCCCCC[N+](C)(C)C)OC.[Br-] (stereo not drawn)	25.6 µM
CCCCCCCCC(CCCCCCCC)CCCCCCOCC(COP(=O)([O-])OCC[N+](C)(C)C)OC (stereo not drawn)	52 µM
CCCCCCCCCCCC(=O)CCCCCCOCC(COP(=O)(O)OC[C@@H](N)C(=O)O)OC (stereo partly drawn)	> 160 µM
CCCCCCCCCCCC(C)CCCCCCOCC(COP(=O)([O-])OCC[N+](C)(C)C)OC (stereo not drawn)	8.9 µM
CCCCCCCCCCCC(=O)CCCCCCOCC(COCCCCC[N+](C)(C)C)OC.[Br-] (stereo not drawn)	4.2 µM
